Measured values taken from ChEMBL document CHEMBL2150978, “Phosphorodiamidates as a promising new phosphate prodrug motif for antiviral drug discovery: application to anti-HCV agents” (J Med Chem, 2011).

Legend:
[1] = Cytotoxicity against human HuH7 cells after 3 days; type: cell-based, Huh-7
Outline: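 Huh7 replicon cells seeded at 2 × 10⁴ per well one day before dosing. Four-fold serial dilutions in growth medium, no-drug controls on each plate. Incubated 3 days at 37 °C, 5% CO₂. Viability read by CellTiter-Glo luminescence after 20 min with reagent.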

[2] = system: Hepatitis C virus; assay: Antiviral activity against Hepatitis C virus subtype 1b Con1 infected in human Huh7 cells assessed as inhibition of HCV replicon-encoded Renilla luciferase reporter activity after 72 hrs by HCV replicon assay; type: functional, organism-based, Hepacivirus hominis; settings: Con1, Huh-7, 72 h
Outline: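 Huh7 cells stably carrying a bicistronic subgenomic genotype 1b (Con1) replicon with Renilla luciferase reporter, seeded at 2 × 10⁴ cells/well the day before. Four-fold serial dilutions in growth medium, no-drug controls on each plate; 3 days at 37 °C, 5% CO₂. Luciferase reagent 20 min, then luminescence (RLU) read; EC₅₀ derived.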

Row | Structure (SMILES) | CC50 at 72 h [1] [µM] | EC50 [2] [µM] | EC90 [2] [µM]
1 | COc1nc(N)nc2c1ncn2[C@@H]1O[C@H](COP(=O)(N[C@@H](CCSC)C(=O)OCC(C)(C)C)N[C@@H](CCSC)C(=O)OCC(C)(C)C)[C@@H](O)[C@@]1(C)O (mixture of isomers) | > 100 | 2.22 | 5
2 | COc1nc(N)nc2c1ncn2[C@@H]1O[C@H](COP(=O)(NCC(=O)OCc2ccccc2)NCC(=O)OCc2ccccc2)[C@@H](O)[C@@]1(C)O (mixture of isomers) | > 100 | 0.6 | 1.8
3 | CC[C@H](C)[C@H](NP(=O)(N[C@H](C(=O)OCc1ccccc1)[C@@H](C)CC)OC[C@H]1O[C@@H](n2cnc3c(OC)nc(N)nc32)[C@](C)(O)[C@@H]1O)C(=O)OCc1ccccc1 (mixture of isomers) | 24 | 0.4 | 1.56
4 | CCCCNP(=O)(N[C@@H](C)C(=O)OCC(C)(C)C)OC[C@H]1O[C@@H](n2cnc3c(OC)nc(N)nc32)[C@](C)(O)[C@@H]1O (mixture of isomers) | > 100 | 0.41 | 1.5
5 | COc1nc(N)nc2c1ncn2[C@@H]1O[C@H](COP(=O)(N[C@H](C(=O)OC2CCCCC2)c2ccccc2)N[C@H](C(=O)OC2CCCCC2)c2ccccc2)[C@@H](O)[C@@]1(C)O (mixture of isomers) | 18 | 0.32 | 1.8
6 | COc1nc(N)nc2c1ncn2[C@@H]1O[C@H](COP(=O)(N2CCC[C@H]2C(=O)OCC(C)(C)C)N2CCC[C@H]2C(=O)OCC(C)(C)C)[C@@H](O)[C@@]1(C)O (mixture of isomers) | 56 | 0.81 | 2
7 | CC[C@H](C)[C@H](NP(=O)(N[C@H](C(=O)OC)[C@@H](C)CC)OC[C@H]1O[C@@H](n2cnc3c(OC)nc(N)nc32)[C@](C)(O)[C@@H]1O)C(=O)OC (mixture of isomers) | > 100 | 5.17 | 29.5
8 | COc1nc(N)nc2c1ncn2[C@@H]1O[C@H](COP(=O)(N2CCOCC2)N2CCOCC2)[C@@H](O)[C@@]1(C)O (mixture of isomers) | > 100 | > 100 | > 100
9 | COc1nc(N)nc2c1ncn2[C@@H]1O[C@H](COP(=O)(N[C@@H](C)C(=O)OCC(C)(C)C)N[C@@H](C)C(=O)OC(C)(C)C)[C@@H](O)[C@@]1(C)O (mixture of isomers) | > 100 | 0.15 | 0.57
10 | COc1nc(N)nc2c1ncn2[C@@H]1O[C@H](COP(=O)(NCC(=O)OCC(C)(C)C)NCC(=O)OCC(C)(C)C)[C@@H](O)[C@@]1(C)O (mixture of isomers) | > 100 | 0.13 | 0.6
11 | COc1nc(N)nc2c1ncn2[C@@H]1O[C@H](COP(=O)(N[C@@H](C)C(=O)OC2CCCCC2)N[C@@H](C)C(=O)OC2CCCC2)[C@@H](O)[C@@]1(C)O (mixture of isomers) | > 100 | 0.04 | 0.16
12 | COc1nc(N)nc2c1ncn2[C@@H]1O[C@H](COP(=O)(N[C@@H](C)C(=O)OCC(C)(C)C)N2CCCC2)[C@@H](O)[C@@]1(C)O (mixture of isomers) | > 100 | 0.87 | 4
13 | COc1nc(N)nc2c1ncn2[C@@H]1O[C@H](COP(=O)(N[C@@H](Cc2ccccc2)C(=O)OCC(C)(C)C)N[C@@H](Cc2ccccc2)C(=O)OCC(C)(C)C)[C@@H](O)[C@@]1(C)O (mixture of isomers) | 24 | 0.05 | 0.21
14 | COc1nc(N)nc2c1ncn2[C@@H]1O[C@H](COP(=O)(Nc2ccccc2)N[C@@H](C)C(=O)OCC(C)(C)C)[C@@H](O)[C@@]1(C)O (mixture of isomers) | > 100 | 0.27 | 0.82
15 | CCN(CC)P(=O)(N[C@@H](C)C(=O)OCC(C)(C)C)OC[C@H]1O[C@@H](n2cnc3c(OC)nc(N)nc32)[C@](C)(O)[C@@H]1O (mixture of isomers) | > 100 | 3.7 | > 10
16 | CC[C@H](C)[C@H](NP(=O)(N[C@H](C(=O)OCC(C)(C)C)[C@@H](C)CC)OC[C@H]1O[C@@H](n2cnc3c(OC)nc(N)nc32)[C@](C)(O)[C@@H]1O)C(=O)OCC(C)(C)C (mixture of isomers) | 15 | 2.9 | 6.3
17 | COc1nc(N)nc2c1ncn2[C@@H]1O[C@H](COP(=O)(N[C@@H](CC(C)C)C(=O)OCC(C)(C)C)N[C@@H](CC(C)C)C(=O)OCC(C)(C)C)[C@@H](O)[C@@]1(C)O (mixture of isomers) | 27 | 0.47 | 2.4
18 | COc1nc(N)nc2c1ncn2[C@@H]1O[C@H](COP(=O)(N[C@@H](C)C(=O)OC2CCCCO2)N[C@@H](C)C(=O)OC2CCCCO2)[C@@H](O)[C@@]1(C)O (mixture of isomers) | > 100 | 13.3 | 29.3
19 | COc1nc(N)nc2c1ncn2[C@@H]1O[C@H](COP(=O)(N[C@H](C(=O)OCC(C)(C)C)C(C)C)N[C@H](C(=O)OCC(C)(C)C)C(C)C)[C@@H](O)[C@@]1(C)O (mixture of isomers) | 32 | 0.72 | 2.5
20 | COc1nc(N)nc2c1ncn2[C@@H]1O[C@H](COP(=O)(N[C@@H](C)C(=O)OCC(C)(C)C)N[C@@H](C)C(=O)OC2CCCCC2)[C@@H](O)[C@@]1(C)O (mixture of isomers) | > 100 | 0.04 | 0.15
21 | COc1nc(N)nc2c1ncn2[C@@H]1O[C@H](COP(=O)(N2CCC[C@H]2C(=O)OCc2ccccc2)N2CCC[C@H]2C(=O)OCc2ccccc2)[C@@H](O)[C@@]1(C)O (mixture of isomers) | > 100 | 0.52 | 1.8
22 | CCOc1nc(N)nc2c1ncn2[C@@H]1O[C@H](COP(=O)(N[C@@H](C)C(=O)OCC(C)(C)C)N[C@@H](C)C(=O)OCC(C)(C)C)[C@@H](O)[C@@]1(C)O (mixture of isomers) | 72 | 0.04 | 0.11
23 | COc1nc(N)nc2c1ncn2[C@@H]1O[C@H](COP(=O)(N[C@@H](CC(=O)OCc2ccccc2)C(=O)OCc2ccccc2)N[C@@H](CC(=O)OCc2ccccc2)C(=O)OCc2ccccc2)[C@@H](O)[C@@]1(C)O (mixture of isomers) | > 100 | 0.61 | 1.9
24 | COc1nc(N)nc2c1ncn2[C@@H]1O[C@H](COP(=O)(Nc2cccc3ccccc23)N[C@@H](C)C(=O)OCC(C)(C)C)[C@@H](O)[C@@]1(C)O (mixture of isomers) | > 100 | 0.13 | 0.56
25 | COc1nc(N)nc2c1ncn2[C@@H]1O[C@H](COP(=O)(N[C@@H](Cc2ccccc2)C(=O)OCc2ccccc2)N[C@@H](Cc2ccccc2)C(=O)OCc2ccccc2)[C@@H](O)[C@@]1(C)O (mixture of isomers) | 67 | 0.32 | 1.35
26 | COC(=O)C[C@H](NP(=O)(N[C@@H](CC(=O)OC)C(=O)OC)OC[C@H]1O[C@@H](n2cnc3c(OC)nc(N)nc32)[C@](C)(O)[C@@H]1O)C(=O)OC (mixture of isomers) | > 100 | 10.2 | > 40
27 | COC(=O)[C@@H]1CCCN1P(=O)(N[C@@H](C)C(=O)OCC(C)(C)C)OC[C@H]1O[C@@H](n2cnc3c(OC)nc(N)nc32)[C@](C)(O)[C@@H]1O (mixture of isomers) | > 100 | 0.49 | 2.2
28 | CCCCNP(=O)(N[C@@H](C)C(=O)OCc1ccccc1)OC[C@H]1O[C@@H](n2cnc3c(OC)nc(N)nc32)[C@](C)(O)[C@@H]1O (mixture of isomers) | > 100 | 0.44 | 1.68
29 | COc1nc(N)nc2c1ncn2[C@@H]1O[C@H](COP(=O)(N[C@@H](CCSC)C(=O)OCc2ccccc2)N[C@@H](CCSC)C(=O)OCc2ccccc2)[C@@H](O)[C@@]1(C)O (mixture of isomers) | > 100 | 0.25 | 0.77
